In ChEMBL document CHEMBL1212693, “Dorsomorphin inhibits BMP signals required for embryogenesis and iron metabolism” (Nat Chem Biol, 2008):
Active and inactive are the calls of the source. The rule behind the calls is not given here.

Experiments:
[1] = species: Mus musculus; test: Inhibition of ALK2-mediated Id1 promoter activity in BMPR2 deficient mouse PASMC at 10 uM by immunoblot analysis
Procedure, shortened: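 BMPR-II–deficient mouse PASMCs at 50% confluence co-transfected with Id1 promoter firefly luciferase (BRE-Luc, 0.3 µg), caALK2, caALK3 or caALK6 (0.6 µg), and pRL-TK Renilla (0.2 µg). Compound (4–10 µM) or vehicle added 1 h after transfection. Activity read as firefly/Renilla ratio by dual luciferase assay; n = 3, mean ± s.d.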

[2] = species: Mus musculus; test: Inhibition of BMPR1-mediated Smad-1 phosphorylation in BMP4-stimulated mouse PASMC at 100 to 200 ng/ml treated 30 mins before BMP4 challenge measured after 30 mins by immunoblot analysis
Procedure, shortened: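 Mouse PASMCs were serum-reduced 24 h in 0.5% FCS RPMI, pretreated 30 min with noggin or vehicle, then given BMP4 for 30 min. Lysates in SDS buffer were immunoblotted for phospho-SMAD1/5/8 and phospho-MAPK p38, and signals were quantitated by phosphorimager.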

[3] = species: Mus musculus; test: Inhibition of BMPR1-mediated Smad-1 phosphorylation in BMP2-stimulated mouse PASMC at 4 uM treated 30 mins before BMP2 challenge measured after 30 mins by immunoblot analysis
Procedure, shortened: (§1)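 PASMCs (wild-type or BMPR-II–deficient) were kept 24 h in RPMI with 0.5% FCS, preincubated 30 min with compound or vehicle, then stimulated 30 min with recombinant BMP (10 ng ml−1). Extracts in SDS-lysis buffer were immunoblotted for phospho-SMAD1/5/8, with total SMAD1 and α-tubulin as loading controls. Bands were quantitated by phosphorimager.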

[4] = test system: Mus musculus; test: Inhibition of iron-dextran conjugate-induced Smad-5 phosphorylation in C57BL/6 mouse at 23 ug/g, iv after 1 hr; assay type: functional, organism-based
[5] = species: Danio rerio; test: Inhibition of BMPR1 in zebrafish assessed as penetrance of moderate embryonic axis dorsalization at 10 uM treated continuously from 8 hrs post-fertilization measured at 48 hrs; set-up: scale not given: the % may be the effect or the level left
[6] = species: Mus musculus; test: Inhibition of BMPR1-mediated Smad-1 phosphorylation in BMP4-stimulated mouse PASMC at 4 uM treated 30 mins before BMP4 challenge measured after 30 mins by immunoblot analysis; procedure, shortened: as §1
[7] = species: Mus musculus; test: Inhibition of BMPR1-mediated Smad-8 phosphorylation in BMP2-stimulated mouse BMPR2 deficient PASMC at 4 uM treated 30 mins before BMP2 measured after 30 mins by immunoblot analysis
[8] = species: Danio rerio; test: Inhibition of BMPR1 in zebrafish assessed as severity of embryonic axis dorsalization at 10 uM treated continuously from 10 hrs post-fertilization measured at 48 hrs; set-up: scale not given: the % may be the effect or the level left
[9] = species: Danio rerio; test: Inhibition of BMPR1-mediated osteoblast differentiation in zebrafish assessed as decrease in alkaline phosphatase level at 1 to 4 uM treated at 24 hrs post-fertilization measured on day 10 post-fertilization
[10] = species: Danio rerio; test: Inhibition of BMPR1 in zebrafish assessed as severity of embryonic axis dorsalization at 10 uM treated at 3 hrs post-fertilization measured at 48 hrs; set-up: scale not given: the % may be the effect or the level left
[11] = test system: C2C12; test: Cytotoxicity against mouse C2C12 cells at 4 uM by Cell Titer Glo assay; assay type: cell-based; conditions: c2c12, 4 µM
Procedure, shortened: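 C2C12 cells seeded at 2,000 cells/well in DMEM with 2% FBS and treated in quadruplicate with BMP ligands plus compound or vehicle. Viability measured by Cell-titer Glo after 5 d culture, using replicate wells treated identically to those for alkaline phosphatase.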

[12] = species: Mus musculus; test: Inhibition of BMPR1-mediated Smad-1 phosphorylation in BMP2-stimulated mouse BMPR2 deficient PASMC at 4 uM treated 30 mins before BMP2 challenge measured after 30 mins by immunoblot analysis; procedure, shortened: as §1
[13] = species: Danio rerio; test: Inhibition of BMPR1 in zebrafish assessed as penetrance of normal embryonic axis dorsalization at 0.2 uM treated at 3 hrs post-fertilization measured at 48 hrs; set-up: scale not given: the % may be the effect or the level left
[14] = species: Danio rerio; test: Inhibition of BMPR1 in zebrafish assessed as penetrance of normal embryonic axis dorsalization at 10 uM treated continuously from 6 hrs post-fertilization measured at 48 hrs; set-up: scale not given: the % may be the effect or the level left
[15] = species: Danio rerio; test: Inhibition of BMPR1 in zebrafish assessed as penetrance of normal embryonic axis dorsalization at 1 uM treated at 3 hrs post-fertilization measured at 48 hrs; set-up: scale not given: the % may be the effect or the level left
[16] = species: Danio rerio; test: Inhibition of BMPR1 in zebrafish assessed as penetrance of mild embryonic axis dorsalization at 7.5 uM treated at 3 hrs post-fertilization measured at 48 hrs; set-up: scale not given: the % may be the effect or the level left
Procedure, shortened: (§2)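 Compound added at the stated times and concentrations. Gross morphology scored visually at up to 48 h.p.f. for dorsalization of the embryonic axis.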

[17] = species: Mus musculus; test: Inhibition of ALK3-mediated Smad-1 phosphorylation in BMPR2 deficient mouse PASMC at 10 uM by immunoblot analysis
Procedure, shortened: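 BMPR-II–deficient mouse PASMCs (RPMI, 10% FBS) transiently transfected with constitutively active ALK2, ALK3 or ALK6 cDNA, or plasmid-only control. Incubated with or without compound (10 µM). Extracts lysed in SDS buffer, run on SDS-PAGE and immunoblotted for phospho-SMAD1/5/8; quantitated by phosphorimager.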

[18] = test system: Mus musculus; test: Inhibition of iron-dextran conjugate-induced Smad-8 phosphorylation in C57BL/6 mouse at 23 ug/g, iv after 1 hr; assay type: functional, organism-based
[19] = test system: Danio rerio; test: Inhibition of iron-dextran conjugate-induced Smad-5 phosphorylation in zebrafish at 23 ug/g, iv after 1 hr relative to control; assay type: functional
[20] = species: Danio rerio; test: Inhibition of BMPR1 in zebrafish assessed as penetrance of normal embryonic axis dorsalization at 7.5 uM treated at 3 hrs post-fertilization measured at 48 hrs; set-up: scale not given: the % may be the effect or the level left
[21] = species: Danio rerio; test: Inhibition of BMPR1 in zebrafish assessed as severity of embryonic axis dorsalization at 10 uM treated at 6 to 8 hrs post-fertilization measured at 48 hrs; set-up: scale not given: the % may be the effect or the level left
[22] = species: Danio rerio; test: Inhibition of BMPR1 in zebrafish assessed as penetrance of mild embryonic axis dorsalization at 10 uM treated at 4 to 8 hrs post-fertilization measured at 48 hrs; set-up: scale not given: the % may be the effect or the level left; procedure, shortened: as §2
[23] = species: Danio rerio; test: Inhibition of AMPK in zebrafish assessed as embryonic axis dorsalization at 10 uM treated at 3 hrs post-fertilization measured at 48 hrs; set-up: scale not given: the % may be the effect or the level left
[24] = species: Danio rerio; test: Inhibition of BMPR1 in zebrafish assessed as decrease in eve1 expression at 10 uM treated at 18-somite stage measured at 48 hrs
[25] = species: Danio rerio; test: Inhibition of BMPR1 in zebrafish assessed as severity of embryonic axis dorsalization at 10 uM treated at 4 to 8 hrs post-fertilization measured at 48 hrs; set-up: scale not given: the % may be the effect or the level left
[26] = species: Danio rerio; test: Inhibition of BMPR1 in zebrafish assessed as penetrance of normal embryonic axis dorsalization at 10 uM treated at 6 to 8 hrs post-fertilization measured at 48 hrs; set-up: scale not given: the % may be the effect or the level left
[27] = species: Mus musculus; test: Inhibition of BMPR1-mediated Smad-5 phosphorylation in BMP7-stimulated mouse BMPR2 deficient PASMC at 4 uM treated 30 mins before BMP7 challenge measured after 30 mins by immunoblot analysis
[28] = species: Danio rerio; test: Inhibition of BMPR1 in zebrafish assessed as penetrance of moderate embryonic axis dorsalization at 10 uM treated continuously from 10 hrs post-fertilization measured at 48 hrs; set-up: scale not given: the % may be the effect or the level left; procedure, shortened: as §2

## c1cc(-c2cnn3cc(-c4ccc(OCCN5CCCCC5)cc4)cnc23)ccn1 [DORSOMORPHIN]
[1]
  inhibition: Dose-dependent effect
[2]
  inhibition: Active
[3]
  inhibition: Active
[4]
  inhibition: Active
[5]
  Activity: 0%
[6]
  inhibition: Active
[7]
  inhibition: Active
[8]
  Activity: 0%
[9]
  inhibition: Active
[10]
  Activity: 100%
[11]
  Activity: Non-toxic
[12]
  inhibition: Active
[13]
  Activity: 100%
[14]
  Activity: 0%
[15]
  Activity: 100%
[16]
  Activity: 58%
[17]
  inhibition: Active
[18]
  inhibition: Active
[19]
  fold change (FC): 3
[20]
  Activity: 0%
[21]
  Activity: 0%
[22]
  Activity: 65%
[23]
  Activity: 100%
[24]
  inhibition: Active
[25]
  Activity: 0%
[26]
  Activity: 0%
[27]
  inhibition: Active
[28]
  Activity: 0%
